Experimental data as given in ChEMBL document CHEMBL1152809, “Structure-activity relationships of orotidine-5'-monophosphate decarboxylase inhibitors as anticancer agents” (J Med Chem, 2009).
Active and inactive are the calls of the source. The rule behind the calls is not given here.

Experiments:
[1] = (§1) Irreversible inhibition of Methanobacterium thermoautotrophicum ODCase; design: species or system Methanothermobacter thermautotrophicus
[2] = tested on: Methanothermobacter thermautotrophicus; experiment: as §1
[3] = molecular target: Orotidine 5'-phosphate decarboxylase (Methanobacterium thermoautotrophicum, UniProt O26232); experiment: Reversible inhibition of Methanobacterium thermoautotrophicum ODCase; design: species or system Methanothermobacter thermautotrophicus
Chain of Orotidine 5'-phosphate decarboxylase (O26232 whole entry): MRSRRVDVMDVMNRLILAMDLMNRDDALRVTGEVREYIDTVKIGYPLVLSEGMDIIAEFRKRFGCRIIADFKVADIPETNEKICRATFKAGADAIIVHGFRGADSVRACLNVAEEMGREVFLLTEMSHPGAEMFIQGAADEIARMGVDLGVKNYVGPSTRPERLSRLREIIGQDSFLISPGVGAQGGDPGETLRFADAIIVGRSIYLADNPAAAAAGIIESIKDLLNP
Outline: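 Inhibitor levels span 0-1.0 µM up to 0-4.0 mM depending on compound. Rates from heat flow fitted to a competitive model for Ki; experiments in triplicate.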

OVCAR-4 = experiment: Antitumor activity against human OVCAR4 cells after 3 days by WST1 assay; assay type: functional, cell-based; details: OVCAR-4, 72 h
Outline: (§2)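 Cell lines grown in Iscove's MDM with 5% FCS, 50 µM 2-mercaptoethanol, penicillin and streptomycin; suspension lines kept at 0.5-1.5 × 10^6 cells/mL, adherent lines subconfluent. Cells seeded in triplicate at 10^4 cells/100 µL. Compounds were dissolved in water and added immediately at 0 to 100 µM final. WST.1 read at 440 nm on day 3; IC50 taken from OD versus concentration plots.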

COLO 205 = experiment: Antitumor activity against human COLO205 cells after 3 days by WST1 assay; assay type: functional, cell-based; details: COLO 205, 72 h; outline: as §2
MCF7 [4] = experiment: Antitumor activity against human MCF7 cells up to 50 uM after 3 days by WST1 assay; assay type: functional, cell-based; outline: as §2
MDA-MB-468 = experiment: Antitumor activity against human MDA468 cells up to 50 uM after 3 days by WST1 assay; assay type: functional, cell-based; outline: as §2
[5] = Cytotoxicity against human CCD-967 cells up to 50 uM after 3 days by WST1 assay; assay type: cell-based; details: ccd-967, 72 h
Outline: (§3)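 Cells grown in Iscove's MDM with 5% FCS, 50 µM 2-mercaptoethanol and antibiotics, kept subconfluent if adherent. Seeded in triplicate at 10^4 cells/100 µL with compounds (in water) added at once, 0 to 100 µM final. WST.1 formazan read at 440 nm on day 3; IC50 from OD versus concentration.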

Hs-578T [6] = experiment: Antitumor activity against human Hs 578T cells up to 50 uM after 3 days by WST1 assay; assay type: functional, cell-based; outline: as §2
T47D [7] = experiment: Antitumor activity against human T47D cells up to 50 uM after 3 days by WST1 assay; assay type: functional, cell-based; outline: as §2
PC-3 = experiment: Antitumor activity against human PC3 cells up to 50 uM after 3 days by WST1 assay; assay type: functional, cell-based; outline: as §2
SNB-19 [8] = experiment: Antitumor activity against human SNB19 cells up to 50 uM after 3 days by WST1 assay; assay type: functional, cell-based; outline: as §2
[9] = Antitumor activity against human MDA468 cells after 3 days by WST1 assay; assay type: functional, cell-based; details: MDA-MB-468, 72 h; outline: as §2
[10] = Antitumor activity against human OCI-AML1 cells after 3 days by WST1 assay; assay type: functional, cell-based; details: ML1, 72 h; outline: as §2
OCI-AML2 = experiment: Antitumor activity against human OCI-AML2 cells after 3 days by WST1 assay; assay type: functional, cell-based; details: OCI-AML2, 72 h; outline: as §2
[11] = Antitumor activity against human OCI-LY7 cells after 3 days by WST1 assay; assay type: functional, cell-based; details: OCI-Ly7, 72 h; outline: as §2
[12] = Antitumor activity against human OCI-My 2 cells after 3 days by WST1 assay; assay type: functional, cell-based; details: 72 h; outline: as §2
[13] = Antitumor activity against human SKW3 cells after 3 days by WST1 assay; assay type: functional, cell-based; details: SKW3, 72 h; outline: as §2
MCF7 [14] = experiment: Antitumor activity against human MCF7 cells after 3 days by WST1 assay; assay type: functional, cell-based; details: MCF7, 72 h; outline: as §2
[15] = Antitumor activity against human LOX cells after 3 days by WST1 assay; assay type: functional, cell-based; details: 72 h; outline: as §2
ML1 = experiment: Induction of apoptosis in human OCI-AML1 cells by […]/propidium iodide staining assay; assay type: functional, cell-based
Outline: (§4)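 Cells seeded in duplicate at 10^5 cells/mL; inhibitors added straight after seeding at 4 µM final, water in control wells. Cells harvested every 24 h, washed in PBS, stained with Annexin V/propidium iodide (1:200) and analysed by FACS; apoptotic cells scored as Annexin V+/PI-, necrotic as Annexin V+/PI+.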

PBMC = experiment: Cytotoxicity against human PBMC cells by WST1 assay; assay type: cell-based
Outline: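 Donor PBMCs isolated on Ficoll-Hypaque from blood diluted 1:1 in PBS, washed twice in PBS and stimulated with 3 µg/mL concanavalin A. Seeded in triplicate at 10^5 cells/100 µL; compounds in water added immediately, 0-100 µM final. WST.1 absorbance at 440 nm on day 3; IC50 from OD versus concentration plots.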

[16] = Cytotoxicity against human CCD-967 cells up to 4 uM after 3 days by WST1 assay; assay type: cell-based; details: ccd-967, 72 h; outline: as §3
Hs-578T [17] = experiment: Antitumor activity against human Hs 578T cells up to 4 uM after 3 days by WST1 assay; assay type: functional, cell-based; outline: as §2
T47D [18] = experiment: Antitumor activity against human T47D cells up to 4 uM after 3 days by WST1 assay; assay type: functional, cell-based; outline: as §2
SNB-19 [19] = experiment: Antitumor activity against human SNB19 cells up to 4 uM after 3 days by WST1 assay; assay type: functional, cell-based; outline: as §2
OCI-Ly7 = experiment: Induction of apoptosis in human OCI-LY7 cells 4 uM by […]/propidium iodide staining assay; assay type: functional, cell-based; outline: as §4
Homo sapiens = species on record: Homo sapiens; experiment: Induction of apoptosis in human OCI-My 2 cells 4 uM by […]/propidium iodide staining assay; assay type: functional, cell-based; outline: as §4
SKW3 = experiment: Induction of apoptosis in human SKW3 cells at 4 uM by annexin V/propidium iodide staining assay
[20] = molecular target: T1, Uridine 5'-monophosphate synthase (Homo sapiens, UniProt P11172); experiment: Reversible inhibition of human ODCase
T1 sequence (P11172 whole entry): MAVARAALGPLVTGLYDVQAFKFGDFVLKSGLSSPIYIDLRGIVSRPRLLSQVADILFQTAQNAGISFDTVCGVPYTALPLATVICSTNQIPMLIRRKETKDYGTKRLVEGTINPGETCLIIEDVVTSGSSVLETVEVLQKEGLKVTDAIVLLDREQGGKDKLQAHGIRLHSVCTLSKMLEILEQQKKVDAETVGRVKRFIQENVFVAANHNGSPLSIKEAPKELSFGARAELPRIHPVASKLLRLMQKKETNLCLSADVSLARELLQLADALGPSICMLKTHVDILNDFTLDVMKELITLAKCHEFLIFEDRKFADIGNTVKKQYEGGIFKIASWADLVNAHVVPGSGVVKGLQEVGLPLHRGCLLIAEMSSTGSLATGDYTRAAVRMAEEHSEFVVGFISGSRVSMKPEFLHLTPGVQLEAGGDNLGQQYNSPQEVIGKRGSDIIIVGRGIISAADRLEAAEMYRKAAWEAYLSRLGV
Outline: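 Human ODCase at 60 nM in 50 mM Tris, 1 mM DTT, assayed by ITC at 37 °C. Enzyme mixed with inhibitor (stocks in 50 mM Tris pH 7.5) and the reaction started with OMP, 15 or 20 µM final. Inhibitor ranges from 0-1.0 µM up to 0-500 µM. Ki from direct fit of decarboxylation rates; triplicates.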

| SMILES | Ki [3] | IC50 (OVCAR-4) | IC50 (COLO 205) | Activity (MCF7 [4]) | Activity (MDA-MB-468) | Activity [5] | Activity (Hs-578T [6]) | Activity (T47D [7]) | Activity (PC-3) | Activity (SNB-19 [8]) | IC50 [9] | IC50 [10] | IC50 (OCI-AML2) | IC50 [11] | IC50 [12] | IC50 [13] | IC50 (MCF7 [14]) | IC50 [15] | further results |
| --- | --- | --- | --- | --- | --- | --- | --- | --- | --- | --- | --- | --- | --- | --- | --- | --- | --- | --- | --- |
| [N-]=[N+]=Nc1cc(=O)[nH]c(=O)n1[C@@H]1O[C@H](COP(=O)(O)O)[C@@H](O)[C@H]1O | 0.2 µM | – | – | – | – | – | – | – | – | – | – | – | – | – | – | – | – | – | Ki [1]: 0.6 µM; Kinact [2]: 61.2 h⁻¹ |
| CNc1cc(=O)[nH]c(=O)n1[C@@H]1O[C@H](CO)[C@@H](O)[C@H]1O | – | > 50 µM | > 50 µM | inactive | inactive | Not Active | inactive | inactive | inactive | inactive | > 50 µM | > 50 µM | > 50 µM | > 50 µM | > 50 µM | > 50 µM | > 50 µM | > 50 µM | – |
| O=c1[nH]c(=O)n([C@@H]2O[C@H](CO)[C@@H](O)[C@H]2O)c(I)c1Br | – | > 50 µM | > 50 µM | inactive | inactive | Not Active | inactive | inactive | inactive | inactive | > 50 µM | > 50 µM | > 50 µM | > 50 µM | > 50 µM | > 50 µM | > 50 µM | > 50 µM | – |
| Nc1c(F)c(=O)[nH]c(=O)n1[C@@H]1O[C@H](CO)[C@@H](O)[C@H]1O | – | 2 µM | 3.3 µM | – | – | – | – | – | – | – | 2.6 µM | 0.7 µM | 0.9 µM | 1.3 µM | 0.9 µM | 0.6 µM | 1.4 µM | 3.4 µM | Activity (ML1): Active; IC50 (PBMC): > 10 µM; Activity [16]: Not Active; Activity (Hs-578T [17]): inactive; Activity (T47D [18]): inactive; Activity (SNB-19 [19]): inactive; Activity (OCI-Ly7): Active; Activity (Homo sapiens): Active; Activity (SKW3): Active |
| Nc1cc(=O)[nH]c(=O)n1[C@@H]1O[C@H](CO)[C@@H](O)[C@H]1O | – | > 50 µM | > 50 µM | inactive | inactive | Not Active | inactive | inactive | inactive | inactive | > 50 µM | > 50 µM | > 50 µM | > 50 µM | > 50 µM | > 50 µM | > 50 µM | > 50 µM | – |
| CCc1c(F)c(=O)[nH]c(=O)n1[C@@H]1O[C@H](COP(=O)(O)O)[C@@H](O)[C@H]1O | 29 µM | – | – | – | – | – | – | – | – | – | – | – | – | – | – | – | – | – | Ki [20]: 0.35 µM |
